Data reported in ChEMBL document CHEMBL5154713, “Illuminating a Dark Kinase: Structure-Guided Design, Synthesis, and Evaluation of a Potent Nek1 Inhibitor and Its Effects on the Embryonic Zebrafish Pronephros” (J Med Chem, 2022).

Columns and labels:
[1] = target: Phosphatidylinositol 4,5-bisphosphate 3-kinase catalytic subunit beta isoform (Homo sapiens) (UniProt P42338); assay: Inhibition of human full length recombinant PI3Kbeta assessed as residual activity using phosphatidylinositol 4,5-bisphosphate as substrate at 1 uM incubated for 40 mins in presence of ATP by HTRF assay relative to control
Chain of Phosphatidylinositol 4,5-bisphosphate 3-kinase catalytic subunit beta isoform (Homo sapiens) (P42338 whole entry, looked up, canonical isoform): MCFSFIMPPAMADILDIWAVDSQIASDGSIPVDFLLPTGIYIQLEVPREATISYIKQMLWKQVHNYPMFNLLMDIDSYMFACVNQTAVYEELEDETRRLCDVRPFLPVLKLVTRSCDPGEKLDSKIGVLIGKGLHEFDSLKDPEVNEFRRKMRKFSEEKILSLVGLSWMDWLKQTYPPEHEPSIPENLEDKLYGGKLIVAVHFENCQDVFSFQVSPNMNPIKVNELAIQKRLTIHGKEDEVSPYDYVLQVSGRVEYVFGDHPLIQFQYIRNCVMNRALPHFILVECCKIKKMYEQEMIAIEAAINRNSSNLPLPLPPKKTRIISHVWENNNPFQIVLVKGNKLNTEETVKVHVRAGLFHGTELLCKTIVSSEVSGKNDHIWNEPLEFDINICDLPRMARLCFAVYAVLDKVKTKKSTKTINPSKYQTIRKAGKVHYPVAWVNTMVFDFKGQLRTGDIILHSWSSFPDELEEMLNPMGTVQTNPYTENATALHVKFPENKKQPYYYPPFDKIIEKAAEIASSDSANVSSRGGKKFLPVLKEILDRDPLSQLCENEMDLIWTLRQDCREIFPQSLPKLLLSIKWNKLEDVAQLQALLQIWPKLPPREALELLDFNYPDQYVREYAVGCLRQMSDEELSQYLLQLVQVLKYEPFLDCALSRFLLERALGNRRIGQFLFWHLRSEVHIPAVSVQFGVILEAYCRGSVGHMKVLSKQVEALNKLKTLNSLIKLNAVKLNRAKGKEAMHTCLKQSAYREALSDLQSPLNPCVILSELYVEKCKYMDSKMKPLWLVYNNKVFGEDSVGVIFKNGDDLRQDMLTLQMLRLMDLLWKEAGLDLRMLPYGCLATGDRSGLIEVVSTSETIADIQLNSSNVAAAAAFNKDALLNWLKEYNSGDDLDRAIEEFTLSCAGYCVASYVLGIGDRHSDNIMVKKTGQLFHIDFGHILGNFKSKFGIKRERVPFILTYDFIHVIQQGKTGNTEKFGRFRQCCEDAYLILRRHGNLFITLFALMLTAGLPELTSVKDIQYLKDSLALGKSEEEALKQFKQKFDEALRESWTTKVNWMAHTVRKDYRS

[2] = target: Ephrin type-B receptor 4 (Homo sapiens) (UniProt P54760); assay: Inhibition of recombinant human EphB4 (561 to end residues) assessed as residual activity at 1 uM using poly(Glu, Tyr) 4:1 as substrate at 40 mins in presence of [gamma-33ATP] by scintillation counting based radiometry assay relative to control
Chain of Ephrin type-B receptor 4 (Homo sapiens) (P54760 whole entry): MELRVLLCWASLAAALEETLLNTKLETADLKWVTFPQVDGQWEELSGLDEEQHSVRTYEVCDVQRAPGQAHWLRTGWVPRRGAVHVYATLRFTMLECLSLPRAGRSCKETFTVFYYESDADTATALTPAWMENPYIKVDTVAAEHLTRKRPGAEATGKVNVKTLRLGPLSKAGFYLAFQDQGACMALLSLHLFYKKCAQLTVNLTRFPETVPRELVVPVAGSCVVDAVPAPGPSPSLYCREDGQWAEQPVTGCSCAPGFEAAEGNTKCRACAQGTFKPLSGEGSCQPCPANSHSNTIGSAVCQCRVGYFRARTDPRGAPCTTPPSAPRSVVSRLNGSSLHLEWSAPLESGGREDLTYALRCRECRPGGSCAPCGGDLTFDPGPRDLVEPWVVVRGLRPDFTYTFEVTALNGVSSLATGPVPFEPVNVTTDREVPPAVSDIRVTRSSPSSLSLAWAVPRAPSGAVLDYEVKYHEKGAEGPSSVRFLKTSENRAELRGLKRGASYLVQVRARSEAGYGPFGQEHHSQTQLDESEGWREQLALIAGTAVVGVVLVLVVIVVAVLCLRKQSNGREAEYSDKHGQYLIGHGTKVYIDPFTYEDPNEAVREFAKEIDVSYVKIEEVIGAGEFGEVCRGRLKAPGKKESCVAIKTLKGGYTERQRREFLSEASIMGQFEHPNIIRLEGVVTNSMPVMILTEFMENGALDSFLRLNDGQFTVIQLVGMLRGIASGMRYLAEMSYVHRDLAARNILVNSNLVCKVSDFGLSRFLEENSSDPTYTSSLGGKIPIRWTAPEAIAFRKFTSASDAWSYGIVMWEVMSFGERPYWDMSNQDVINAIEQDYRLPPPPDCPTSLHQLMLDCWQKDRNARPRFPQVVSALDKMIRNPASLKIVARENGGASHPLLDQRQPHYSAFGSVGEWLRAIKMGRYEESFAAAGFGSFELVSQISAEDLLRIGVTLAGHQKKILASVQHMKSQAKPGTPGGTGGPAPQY
In short: (§1)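 Commercial radiometric panel of 50 kinases. Each recombinant human kinase was tested at a single compound concentration of 1 μM. ATP was set within 15 μM of the apparent Km for ATP for each kinase. Residual activity is relative to control and is the mean of two independent experiments.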

[3] = target: Protein-tyrosine kinase 6 (Homo sapiens) (UniProt Q13882); assay: Inhibition of recombinant full length human BRK assessed as residual activity at 1 uM using poly(Glu, Tyr) 4:1 as substrate incubated for 40 mins in presence of [gamma-33ATP] by scintillation counting based radiometry assay relative to control; in short: as §1
Chain of Protein-tyrosine kinase 6 (Homo sapiens) (Q13882 whole entry, looked up, the tested form may be a part): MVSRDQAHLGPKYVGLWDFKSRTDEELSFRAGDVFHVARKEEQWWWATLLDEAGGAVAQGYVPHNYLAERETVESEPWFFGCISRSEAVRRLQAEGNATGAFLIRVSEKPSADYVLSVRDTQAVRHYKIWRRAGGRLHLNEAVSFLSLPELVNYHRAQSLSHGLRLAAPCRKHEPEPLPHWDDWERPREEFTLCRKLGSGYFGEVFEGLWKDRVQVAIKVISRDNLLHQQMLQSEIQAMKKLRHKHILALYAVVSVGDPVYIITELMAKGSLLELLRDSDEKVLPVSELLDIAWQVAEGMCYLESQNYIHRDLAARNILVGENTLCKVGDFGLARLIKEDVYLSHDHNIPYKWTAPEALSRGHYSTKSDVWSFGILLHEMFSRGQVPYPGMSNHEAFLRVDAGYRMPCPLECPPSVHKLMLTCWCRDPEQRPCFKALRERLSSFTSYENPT

[4] = target: T1, Serine/threonine-protein kinase Nek1 (Homo sapiens) (UniProt Q96PY6); assay: Inhibition of human recombinant NEK1 (1 to 505 residues) assessed as residual activity at 1 uM using RLGRDKYKTLRQIRQ as substrate incubated for 40 mins in presence of [gamma-33P]-ATP by radiometric scintillation counting assay relative to control
T1 sequence (whole entry): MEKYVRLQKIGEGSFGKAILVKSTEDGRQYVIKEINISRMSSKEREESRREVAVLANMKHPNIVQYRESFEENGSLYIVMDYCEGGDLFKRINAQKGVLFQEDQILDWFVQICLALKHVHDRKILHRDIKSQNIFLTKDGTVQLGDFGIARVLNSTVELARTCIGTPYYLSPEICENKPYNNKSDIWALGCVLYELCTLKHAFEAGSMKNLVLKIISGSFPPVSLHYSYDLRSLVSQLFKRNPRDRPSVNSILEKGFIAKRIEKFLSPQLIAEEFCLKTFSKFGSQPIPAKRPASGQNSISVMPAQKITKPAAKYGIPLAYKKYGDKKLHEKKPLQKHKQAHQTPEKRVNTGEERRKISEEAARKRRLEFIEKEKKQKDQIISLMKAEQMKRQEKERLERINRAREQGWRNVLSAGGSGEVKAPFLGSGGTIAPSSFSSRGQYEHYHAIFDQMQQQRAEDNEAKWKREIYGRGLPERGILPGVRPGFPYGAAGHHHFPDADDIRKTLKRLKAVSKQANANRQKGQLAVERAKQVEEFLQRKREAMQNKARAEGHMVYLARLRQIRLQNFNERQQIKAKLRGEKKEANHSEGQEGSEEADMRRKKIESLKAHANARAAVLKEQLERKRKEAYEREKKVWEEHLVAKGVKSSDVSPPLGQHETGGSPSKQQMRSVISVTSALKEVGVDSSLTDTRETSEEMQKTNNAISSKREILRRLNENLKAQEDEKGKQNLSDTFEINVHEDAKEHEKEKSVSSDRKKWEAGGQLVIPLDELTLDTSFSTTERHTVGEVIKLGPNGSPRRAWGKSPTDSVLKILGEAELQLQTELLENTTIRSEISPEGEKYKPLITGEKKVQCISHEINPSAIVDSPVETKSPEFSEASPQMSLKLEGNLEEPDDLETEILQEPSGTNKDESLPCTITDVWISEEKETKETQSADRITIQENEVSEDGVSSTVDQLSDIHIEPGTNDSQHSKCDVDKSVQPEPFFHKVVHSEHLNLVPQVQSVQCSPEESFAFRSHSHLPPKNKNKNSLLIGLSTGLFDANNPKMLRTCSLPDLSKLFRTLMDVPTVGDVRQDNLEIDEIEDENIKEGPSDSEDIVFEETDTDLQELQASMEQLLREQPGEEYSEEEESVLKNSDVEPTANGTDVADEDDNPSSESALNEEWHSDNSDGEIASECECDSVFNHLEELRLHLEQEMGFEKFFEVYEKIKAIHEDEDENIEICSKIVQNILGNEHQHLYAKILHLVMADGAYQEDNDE
In short: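 Eurofins KinaseProfiler radiometric panel, compound at 1 μM, ATP at 10 μM or within 15 μM of apparent Km. For Nek1 (1−505): 8 mM MOPS pH 7.0, 0.2 mM EDTA, 250 μM peptide, 10 mM Mg acetate, [γ-33P]-ATP, 40 min at room temperature. Stopped with 0.5% phosphoric acid, filtermat spotting, scintillation counting. Mean of two independent experiments.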

[5] = target: Serine/threonine-protein kinase tousled-like 1 (Homo sapiens) (UniProt Q9UKI8); assay: Inhibition of human full length recombinant TLK1 assessed as residual activity at 1 uM using casein as substrate incubated for 40 mins in presence of [gamma 33P]-ATP by radiometric scintillation counting assay relative to control; in short: as §1
Chain of Serine/threonine-protein kinase tousled-like 1 (Homo sapiens) (Q9UKI8 whole entry): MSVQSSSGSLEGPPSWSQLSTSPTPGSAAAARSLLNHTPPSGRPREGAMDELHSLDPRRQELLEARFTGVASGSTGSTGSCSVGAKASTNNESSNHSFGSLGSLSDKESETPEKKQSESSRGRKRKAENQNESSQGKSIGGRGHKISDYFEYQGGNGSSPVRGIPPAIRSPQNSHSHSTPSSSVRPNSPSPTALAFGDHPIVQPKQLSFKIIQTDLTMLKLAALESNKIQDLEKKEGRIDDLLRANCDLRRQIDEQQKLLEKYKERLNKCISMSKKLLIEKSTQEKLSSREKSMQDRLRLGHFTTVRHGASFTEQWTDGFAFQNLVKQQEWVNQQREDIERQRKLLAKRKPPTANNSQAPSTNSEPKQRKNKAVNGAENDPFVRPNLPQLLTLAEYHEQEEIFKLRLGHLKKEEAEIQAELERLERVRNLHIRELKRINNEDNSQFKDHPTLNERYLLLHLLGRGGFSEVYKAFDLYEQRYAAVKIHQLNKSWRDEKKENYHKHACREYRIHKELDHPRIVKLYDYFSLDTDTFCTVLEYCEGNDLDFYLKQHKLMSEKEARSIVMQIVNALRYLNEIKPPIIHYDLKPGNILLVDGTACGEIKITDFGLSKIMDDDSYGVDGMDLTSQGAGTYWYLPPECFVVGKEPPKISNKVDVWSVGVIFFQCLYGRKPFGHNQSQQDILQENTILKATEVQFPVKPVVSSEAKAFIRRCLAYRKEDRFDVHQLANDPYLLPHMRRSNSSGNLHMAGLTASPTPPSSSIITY

[6] = target: Tyrosine-protein kinase ABL1 (Homo sapiens) (UniProt P00519); assay: Inhibition of human recombinant ABL (27 to end residues) assessed as residual activity at 1 uM using EAIYAAPFAKKK as substrate incubated for 40 mins in presence of [gamma33P-ATP] by radiometric scintillation counting analysis; in short: as §1
[7] = target: Serine/threonine-protein kinase Nek3 (Homo sapiens) (UniProt P51956); assay: Inhibition of recombinant full-length human NEK3 assessed as residual activity at 1 uM using myelin basic protein as substrate measured after 40 mins in presence of [gamma33P]ATP by radiometric scintillation counting method relative to control; in short: as §1
Chain of Serine/threonine-protein kinase Nek3 (Homo sapiens) (P51956 whole entry): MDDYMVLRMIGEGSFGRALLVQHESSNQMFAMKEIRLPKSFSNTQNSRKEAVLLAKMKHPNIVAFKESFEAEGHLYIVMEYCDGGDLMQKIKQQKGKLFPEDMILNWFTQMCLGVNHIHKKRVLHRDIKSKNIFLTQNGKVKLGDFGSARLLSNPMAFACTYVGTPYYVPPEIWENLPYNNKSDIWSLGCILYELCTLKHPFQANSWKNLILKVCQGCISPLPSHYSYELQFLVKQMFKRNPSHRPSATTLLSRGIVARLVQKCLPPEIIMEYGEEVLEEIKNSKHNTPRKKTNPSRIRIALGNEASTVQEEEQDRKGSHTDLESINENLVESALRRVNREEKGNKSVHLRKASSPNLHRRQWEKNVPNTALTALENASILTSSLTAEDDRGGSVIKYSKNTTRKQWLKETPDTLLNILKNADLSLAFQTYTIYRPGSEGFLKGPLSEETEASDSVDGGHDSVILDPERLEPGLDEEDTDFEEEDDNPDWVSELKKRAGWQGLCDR

[8] = test system: Tyrosine-protein kinase ABL1 (Homo sapiens), P00519 [Q252H]; assay: Inhibition of human Abl Q252H mutant (27 to end residues) assessed as residual activity at 1 uM using EAIYAAPFAKKK as substrate incubated for 40 mins in presence of [gamma 33P]-ATP by radiometric scintillation counting assay relative to control; in short: as §1
[9] = target: Serine/threonine-protein kinase Chk1 (Homo sapiens) (UniProt O14757); assay: Inhibition of human full length recombinant CHK1 assessed as residual activity at 1 uM using KKKVSRSGLYRSPSMPENLNRPR as substrate incubated for 40 mins in presence of [gamma 33P]-ATP by radiometric scintillation counting assay relative to control; in short: as §1
Chain of Serine/threonine-protein kinase Chk1 (Homo sapiens) (O14757 whole entry): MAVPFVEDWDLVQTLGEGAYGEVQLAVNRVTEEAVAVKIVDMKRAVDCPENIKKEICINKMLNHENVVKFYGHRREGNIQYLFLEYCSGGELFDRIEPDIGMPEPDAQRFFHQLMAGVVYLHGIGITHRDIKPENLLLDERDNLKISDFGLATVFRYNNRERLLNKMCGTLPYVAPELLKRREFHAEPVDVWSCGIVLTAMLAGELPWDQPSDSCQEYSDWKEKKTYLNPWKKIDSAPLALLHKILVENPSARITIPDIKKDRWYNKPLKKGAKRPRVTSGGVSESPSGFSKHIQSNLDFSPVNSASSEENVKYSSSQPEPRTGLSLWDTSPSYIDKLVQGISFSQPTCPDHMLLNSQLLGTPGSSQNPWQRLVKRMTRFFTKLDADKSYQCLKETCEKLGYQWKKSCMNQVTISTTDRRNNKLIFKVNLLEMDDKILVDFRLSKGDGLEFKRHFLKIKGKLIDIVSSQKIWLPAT

Homo sapiens = species: Homo sapiens; assay: Inhibition of human full length recombinant CDK2/cyclinE assessed as residual activity at 1 uM using histone H1 as substrate incubated for 40 mins in presence of [gamma 33P]-ATP by radiometric scintillation counting assay relative to control; in short: as §1
[10] = target: Serine/threonine-protein kinase Nek2 (Homo sapiens) (UniProt P51955); assay: Inhibition of human full length recombinant NEK2 assessed as residual activity at 1 uM using poly(Glu, Tyr) 4:1 as substrate incubated for 40 mins in presence of [gamma 33P]-ATP by radiometric scintillation counting assay relative to control; in short: as §1
Chain of Serine/threonine-protein kinase Nek2 (Homo sapiens) (P51955 whole entry): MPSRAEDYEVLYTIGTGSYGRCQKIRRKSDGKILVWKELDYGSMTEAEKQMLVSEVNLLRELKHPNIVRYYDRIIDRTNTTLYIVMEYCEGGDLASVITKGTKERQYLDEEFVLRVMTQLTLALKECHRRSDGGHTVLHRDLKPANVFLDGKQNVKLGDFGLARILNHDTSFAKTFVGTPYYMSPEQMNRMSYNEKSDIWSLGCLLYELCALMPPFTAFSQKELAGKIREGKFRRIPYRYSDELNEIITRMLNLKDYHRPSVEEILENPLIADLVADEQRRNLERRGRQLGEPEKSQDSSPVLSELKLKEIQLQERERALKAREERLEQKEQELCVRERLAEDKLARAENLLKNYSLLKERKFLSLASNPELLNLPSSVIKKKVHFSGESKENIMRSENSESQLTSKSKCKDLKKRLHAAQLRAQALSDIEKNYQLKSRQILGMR

O=S(=O)(N[C@@H](CO)Cc1c[nH]c2ccccc12)c1ccc(-c2ccnc3[nH]ccc23)cc1
Activity [1]: > 75%
Activity [2]: > 75%
Activity [3]: > 75%
Activity [4]: 4%
Activity [5]: > 75%
Activity [6]: > 75%
Activity [7]: > 75%
Activity [8]: > 75%
Activity [9]: > 75%
Activity (Homo sapiens): > 75%
Activity [10]: > 75%
